Here are results for six molecules from ChEMBL document CHEMBL4602632, “Synthesis and anti-Mycobacterium tuberculosis activity of imide-β-carboline and carbomethoxy-β-carboline derivatives” (Eur J Med Chem, 2020).

Structures are written as SMILES. Converted amounts (≈) assume the structure as drawn.

Assay type in all cases: functional
The subject of assay [1] is Mycobacterium tuberculosis. The assay can be described thus: Antimycobacterial activity against Mycobacterium tuberculosis 3614 harbouring wild type KatG and InhA Ile21Thr mutant assessed as reduction in bacterial growth incubated for 7 days by resazurin dye based assay. The method in brief:
(§1)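 REMA broth microdilution: DMSO stocks diluted in 7H9-OADC, standardized inoculum added, final 0.98 to 250 μg/mL; 7 days at 35 °C in normal atmosphere, then 0.01% resazurin and a further 24 h at 35 °C. Read visually. MIC is the lowest concentration preventing the blue-to-pink change. Three independent assays on different days; isoniazid reference, medium, sterility and growth ±2.5% DMSO controls.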

Assay [2] relates to Mycobacterium tuberculosis. The assay can be described thus: Antimycobacterial activity against Mycobacterium tuberculosis 71A harbouring KatG Ser315Thr mutant and wild type InhA assessed as reduction in bacterial growth incubated for 7 days by resazurin dye based assay. The method in brief:
as §1

The test system of assay [3] is Mycobacterium tuberculosis. The assay can be described thus: Antimycobacterial activity against Mycobacterium tuberculosis 19 harbouring KatG Ser315Thr mutant and wild type InhA assessed as reduction in bacterial growth incubated for 7 days by resazurin dye based assay. In outline: as §1
Assay [4] concerns Mycobacterium tuberculosis. Description: Antimycobacterial activity against Mycobacterium tuberculosis 73A harbouring KatG Ser315Thr mutant and wild type InhA assessed as reduction in bacterial growth incubated for 7 days by resazurin dye based assay. The method in brief: as §1
Assay [5] deals with Mycobacterium tuberculosis. Description: Antimycobacterial activity against Mycobacterium tuberculosis 91 harbouring KatG Ser315Thr mutant and wild type InhA assessed as reduction in bacterial growth incubated for 7 days by resazurin dye based assay. In outline:
as §1

Assay [6] deals with Mycobacterium tuberculosis. The assay can be described thus: Antimycobacterial activity against Mycobacterium tuberculosis BRF45 harbouring KatG Ser315Thr mutant and wild type InhA assessed as reduction in bacterial growth incubated for 7 days by resazurin dye based assay. The method in brief:
as §1

Assay [7] deals with Mycobacterium tuberculosis. Description: Antimycobacterial activity against Mycobacterium tuberculosis BRF57 harbouring KatG Ser315Thr mutant and wild type InhA assessed as reduction in bacterial growth incubated for 7 days by resazurin dye based assay. The method in brief: as §1
Assay [8] relates to Mycobacterium tuberculosis. Description: Antimycobacterial activity against Mycobacterium tuberculosis BRF14 harbouring KatG Ser315Thr mutant and wild type InhA assessed as reduction in bacterial growth incubated for 7 days by resazurin dye based assay. The method in brief:
as §1

In assay [9] the test system is Mycobacterium tuberculosis. Description: Antimycobacterial activity against Mycobacterium tuberculosis BRF16 harbouring KatG Ser315Thr mutant and wild type InhA assessed as reduction in bacterial growth incubated for 7 days by resazurin dye based assay. The method in brief: as §1

`COC(=O)c1cc2c([nH]c3ccccc32)c(-c2ccc(N(C)C)cc2)n1`: the MIC in assay [1] was 90.54 µM (≈ 31.3 µg/mL); in assay [2], >724.32 µM; in assay [3] it was 90.55 µM (≈ 31.3 µg/mL); in assay [4], 90.54 µM (≈ 31.3 µg/mL); in assay [5], 180.36 µM (≈ 62.3 µg/mL); in assay [6], 90.54 µM (≈ 31.3 µg/mL). Moreover, the MIC in [7] is 362.16 µM (≈ 125 µg/mL); in assay [8], 724.32 µM (≈ 250 µg/mL); in assay [9], 362.16 µM.

As to `O=C(NN1C(=O)CCC1=O)c1cc2c([nH]c3ccccc32)c(-c2ccc(F)cc2)n1`, the MIC in assay [1] amounted to 155.43 µM (≈ 62.5 µg/mL); in [2] it was 310.86 µM (≈ 125 µg/mL); in assay [3], 155.43 µM (≈ 62.5 µg/mL); in [4], 77.72 µM (≈ 31.3 µg/mL); in assay [5] it was 310.86 µM (≈ 125 µg/mL); in assay [6] it was 77.72 µM (≈ 31.3 µg/mL). The MIC in assay [7] is 310.86 µM (≈ 125 µg/mL); in [8] it was 310.86 µM (≈ 125 µg/mL); in [9], 62.5 µg/mL.

For the molecule `O=C(NN1C(=O)c2ccccc2C1=O)c1cc2c([nH]c3ccccc32)c(-c2cccc([N+](=O)[O-])c2)n1`, the MIC in [1] is 261.99 µM (≈ 125 µg/mL); in assay [2], >523.99 µM; in assay [3] it was 261.99 µM (≈ 125 µg/mL); in assay [4], 261.99 µM (≈ 125 µg/mL); in assay [5], >523.99 µM; in [6], 261.99 µM (≈ 125 µg/mL). For the same molecule, the MIC in [7] was >523.99 µM; in assay [8] it was 523.99 µM (≈ 250 µg/mL); in assay [9], 261.99 µM.

`O=C(NN1C(=O)c2ccccc2C1=O)c1cc2c([nH]c3ccccc32)c(-c2ccccc2)n1`: the MIC was found to be 144.64 µM (≈ 62.5 µg/mL) in assay [1]; 289.27 µM (≈ 125 µg/mL) in assay [2]; 144.64 µM (≈ 62.5 µg/mL) in [3]; 144.64 µM (≈ 62.5 µg/mL) in assay [4]; 289.27 µM (≈ 125 µg/mL) in [5]; 144.64 µM (≈ 62.5 µg/mL) in assay [6]. The values for the MIC in [7], in [8] and in [9] were 289.27 µM (≈ 125 µg/mL), 289.27 µM (≈ 125 µg/mL) and 289.27 µM, respectively.

`O=C(NN1C(=O)c2ccccc2C1=O)c1cc2c([nH]c3ccccc32)c(-c2ccc(F)cc2)n1`: the MIC came out at 138.85 µM (≈ 62.5 µg/mL) in assay [1]; 277.71 µM (≈ 125 µg/mL) in [2]; 138.85 µM (≈ 62.5 µg/mL) in assay [3]; 138.85 µM (≈ 62.5 µg/mL) in assay [4]; 277.71 µM (≈ 125 µg/mL) in assay [5]; 138.85 µM (≈ 62.5 µg/mL) in assay [6]. The MIC in assay [7] was determined as 277.71 µM (≈ 125 µg/mL); in assay [8], 138.85 µM (≈ 62.5 µg/mL); in [9], 138.85 µM.

Consider `NNC(=O)c1ccncc1` [ISONIAZID], for which the minimal inhibitory concentration (MIC) in assay [1] was determined as 4 µM (≈ 0.549 µg/mL); in [2], 4 µM (≈ 0.549 µg/mL); in [3] it was 2 µM (≈ 0.274 µg/mL); in [4] it was 4 µM (≈ 0.549 µg/mL); in [5], 2 µM (≈ 0.274 µg/mL); in [6], 4 µM (≈ 0.549 µg/mL). The MIC in assay [7] amounted to 4 µM (≈ 0.549 µg/mL); in assay [8] it was 8 µM (≈ 1.1 µg/mL); in assay [9], 8 µM.
